Data as given in ChEMBL document CHEMBL1158179, “Facile synthesis of dithiatetraaza-macrocycles of potential anti-inflammatory activity” (Eur J Med Chem, 2008).

Key:
Rattus norvegicus [1] = assay: Antiinflammatory activity against carrageenan-induced paw edema in Wister albino rat at 50 mg/kg, ip administered 1 hr before inflammation induction assessed after 4 hrs; assay type: functional; details: route intraperitoneal
How it was run: (§1)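 Wistar albino rats of either sex (pregnant females excluded), 160–190 g, 6 per group, kept at 22 °C on a 12 h light/dark cycle. Agent in DMSO given i.p. 1 h before 0.1 ml of 1% carrageenan in saline was injected subcutaneously into the right hind paw. Controls got DMSO. Oedema was paw volume by plethysmometer minus initial volume. Values are % inhibition = (Vc−Vt)/Vc×100; means ± SE, one-way ANOVA with LSD, p<0.05.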

Rattus norvegicus [2] = assay: Antiinflammatory activity against carrageenan-induced paw edema in Wister albino rat at 50 mg/kg, ip administered 1 hr before inflammation induction assessed after 4 hrs relative to indomethacin; assay type: functional; details: route intraperitoneal
How it was run: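 Same rat carrageenan paw oedema protocol: i.p. dosing in DMSO 1 h before carrageenan, with paw volume read by plethysmometer at 4 h. Potency is the % oedema inhibition of the test group divided by that of the indomethacin (10 mg/kg i.p.) group.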

Mus musculus [3] = assay: Toxicity in albino mouse at 750 mg/kg, ip assessed as mortality after 24 hrs by LD50 standard method; assay type: organism-based; parameters: dose 750 mg/kg, route intraperitoneal; details: in vivo
How it was run: (§2)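 Albino mice, 20-25 g, 9 groups of 6; test agents dissolved in DMSO and given intraperitoneally at 500, 750 and 1000 mg/kg body weight; controls received DMSO only. Toxic symptoms, mortality and postmortem findings recorded 24 h after administration; LD50 computed by formula from largest dose killing all animals, mean dead between successive groups, dose factor and group size.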

Mus musculus [4] = assay: Toxicity in albino mouse at 1000 mg/kg, ip assessed as mortality after 24 hrs by LD50 standard method; assay type: organism-based; parameters: dose 1000 mg/kg, route intraperitoneal; details: in vivo; how it was run: as §2
Rattus norvegicus [5] = assay: Antiinflammatory activity against carrageenan-induced paw edema in Wister albino rat at 50 mg/kg, ip administered 1 hr before inflammation induction assessed after 2 hrs; assay type: functional; details: route intraperitoneal; how it was run: as §1
Mus musculus [6] = assay: Toxicity in albino mouse at 500 mg/kg, ip assessed as mortality after 24 hrs by LD50 standard method; assay type: organism-based; parameters: dose 500 mg/kg, route intraperitoneal; details: in vivo; how it was run: as §2
Rattus norvegicus [7] = assay: Antiinflammatory activity against carrageenan-induced paw edema in Wister albino rat at 50 mg/kg, ip administered 1 hr before inflammation induction assessed after 3 hrs; assay type: functional; details: route intraperitoneal; how it was run: as §1
Rattus norvegicus [8] = assay: Antiinflammatory activity against carrageenan-induced paw edema in Wister albino rat at 50 mg/kg, ip administered 1 hr before inflammation induction assessed after 1 hr; assay type: functional; details: route intraperitoneal; how it was run: as §1
Rattus norvegicus [9] = assay: Antiinflammatory activity against carrageenan-induced paw edema in Wister albino rat at 10 mg/kg, ip administered 1 hr before inflammation induction assessed after 2 hrs; assay type: functional; details: route intraperitoneal; how it was run: as §1
Rattus norvegicus [10] = assay: Antiinflammatory activity against carrageenan-induced paw edema in Wister albino rat at 10 mg/kg, ip administered 1 hr before inflammation induction assessed after 3 hrs; assay type: functional; details: route intraperitoneal; how it was run: as §1
Rattus norvegicus [11] = assay: Antiinflammatory activity against carrageenan-induced paw edema in Wister albino rat at 10 mg/kg, ip administered 1 hr before inflammation induction assessed after 1 hr; assay type: functional; details: route intraperitoneal; how it was run: as §1
Rattus norvegicus [12] = assay: Antiinflammatory activity against carrageenan-induced paw edema in Wister albino rat at 10 mg/kg, ip administered 1 hr before inflammation induction assessed after 4 hrs; assay type: functional; details: route intraperitoneal; how it was run: as §1

Compound	inhibition in vivo at 50 mg/kg (Rattus norvegicus [1])	Ratio (Rattus norvegicus [2])	further results
S=C(Nc1ccccc1)Nc1ccccc1SCCCSc1ccccc1NC(=S)Nc1ccccc1	38%	0.66	–
O=C1Nc2ccc(cc2)NC(=O)Nc2ccccc2SCCCSc2ccccc2N1	48.9%	0.85	Activity (Mus musculus [3]): Non-toxic; Activity (Mus musculus [4]): Non-toxic; inhibition in vivo at 50 mg/kg (Rattus norvegicus [5]): 44%; Activity (Mus musculus [6]): Non-toxic; inhibition in vivo at 50 mg/kg (Rattus norvegicus [7]): 46.6%; inhibition in vivo at 50 mg/kg (Rattus norvegicus [8]): 45.4%
O=C(Nc1ccc(Cl)c(Cl)c1)Nc1ccccc1SCCCSc1ccccc1NC(=O)Nc1ccc(Cl)c(Cl)c1	28.3%	0.49	–
COc1ccc(NC(=O)Nc2ccccc2SCCSc2ccccc2NC(=O)Nc2ccc(OC)cc2)cc1	51.9%	0.9	Activity (Mus musculus [3]): Non-toxic; Activity (Mus musculus [4]): Non-toxic; inhibition in vivo at 50 mg/kg (Rattus norvegicus [5]): 38.4%; Activity (Mus musculus [6]): Non-toxic; inhibition in vivo at 50 mg/kg (Rattus norvegicus [7]): 39.2%; inhibition in vivo at 50 mg/kg (Rattus norvegicus [8]): 35.2%
COc1ccc(NC(=O)Nc2ccccc2SCCCSc2ccccc2NC(=O)Nc2ccc(OC)cc2)cc1	35%	0.61	–
CCNC(=O)Nc1ccccc1SCCSc1ccccc1NC(=O)NCC	33.1%	0.57	–
S=C(Nc1ccccc1)Nc1ccccc1SCCSc1ccccc1NC(=S)Nc1ccccc1	43.3%	0.75	–
O=C(Nc1ccccc1)Nc1ccccc1SCCSc1ccccc1NC(=O)Nc1ccccc1	32.8%	0.57	–
O=C(Nc1ccccc1)Nc1ccccc1SCCCSc1ccccc1NC(=O)Nc1ccccc1	29.6%	0.51	–
O=C1Nc2ccc(cc2)NC(=O)Nc2ccccc2SCCSc2ccccc2N1	34.9%	0.61	–
O=C(Nc1ccc(Cl)c(Cl)c1)Nc1ccccc1SCCSc1ccccc1NC(=O)Nc1ccc(Cl)c(Cl)c1	7.1%	0.12	–
CCNC(=O)Nc1ccccc1SCCCSc1ccccc1NC(=O)NCC	42.1%	0.73	–
COc1ccc2c(c1)c(CC(=O)O)c(C)n2C(=O)c1ccc(Cl)cc1 [INDOMETHACIN]	–	–	inhibition in vivo at 10 mg/kg (Rattus norvegicus [9]): 48.2%; inhibition in vivo at 10 mg/kg (Rattus norvegicus [10]): 50.1%; inhibition in vivo at 10 mg/kg (Rattus norvegicus [11]): 50.5%; inhibition in vivo at 10 mg/kg (Rattus norvegicus [12]): 57.6%
